Screens: PubChem, several laboratories
RBBP9 inhibitor – inhibitors of human serine hydrolase RBBP9; O75884; recombinant RBBP9, FP-Rh probe fluorescence polarization; inhibition, % at 7.94 µM; 220,000 compounds, 0.2% hits; AID 1515;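 active = inhibition above the campaign mean of all tested compounds plus 3 SD, cut at about 14% in these data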
Target sequence (O75884 whole entry, looked up): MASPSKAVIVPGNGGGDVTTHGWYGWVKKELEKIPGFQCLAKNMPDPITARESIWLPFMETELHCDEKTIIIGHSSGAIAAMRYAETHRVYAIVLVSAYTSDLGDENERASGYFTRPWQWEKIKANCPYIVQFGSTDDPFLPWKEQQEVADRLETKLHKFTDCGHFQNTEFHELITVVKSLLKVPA
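system = RBBP9 protein | input = RBBP9 at 2.5 µM in dispensed solution, before mixing | measured by = fluorescence polarization (mP), excitation 525 nm, emission 598 nm | incubation = enzyme-compound preincubation 30 min, then probe labeling 45 min, 25 °C | buffer or medium = Tris-NaCl-Pluronic buffer, pH 8.0 | compound = single dose 7.94 µM | also added = FP-Rh probe, 375 nM dispensing solution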
M18AAP inhibitor – blocks P. falciparum M18 aspartyl aminopeptidase. 290,000 compounds, 1.2% hits. recombinant PfM18AAP, H-Glu-NHMec fluorogenic cleavage. inhibition, % at 7.35 µM;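 active = inhibition above the campaign mean inhibition over all tested compounds plus 3 SD, cut at about 28% in these data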
Hep lipid drop – hepatic lipid droplet formation modulation; AML12 mouse hepatocytes, oleate lipid droplets, BODIPY imaging; inhibition, % at 6.5 µM; 240,000 compounds, 0.4% hits; AID 1656;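 active = lipid droplet intensity inhibited by at least 50%, with more than 500 cells counted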
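System: AML12 hepatocytes (mouse). Probe or stimulus: oleic acid at 100 µM to induce lipid droplet formation. Times: overnight treatment with compound plus oleate. Detection: Image-based BODIPY and DAPI two-channel analysis. Evaluation: percent inhibition of filter-corrected integrated lipid droplet intensity per well.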
zVAD death inh – L929 zVAD cell death inhibition. 220,000 compounds, 0.38% hits. L929 zVAD necroptosis rescue, ATP luminescence, 24 h; with zVAD 60 µM. AID 1377. viability rescue, % at 10 µM;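 active = activation, scaled between plate controls, above about 75%, limit read from the data; inactive = activation under that limit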
TNF death inh – TNF-alpha cell death inhibition in Jurkat FADD-/- cells. activation (protection from cell death), % at 10 µM. Jurkat FADD-/- TNF necroptosis rescue, ATP luminescence, 24 h; 0 = TNF only, 100 = no-TNF cells. 220,000 compounds, 0.068% hits. AID 463075;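 active = activation, meaning protection from cell death, of at least 50% relative to plate controls; inactive = activation below 50%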;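 also: necroptosis triggered by 40 ng/mL TNF-alpha added together with compound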
Tb hexokinase – T. brucei hexokinase 1 inhibition | 220,000 compounds, 0.11% hits | inhibition, % at 10 µM | recombinant TbHK1, G6PDH-coupled NADH A340;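 active = inhibition of 50% or more in the single-dose primary screen; inactive = inhibition below 50%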
RBBP9 confirm – confirmation of human RBBP9 inhibitors; shares compounds with RBBP9 inhibitor; recombinant RBBP9, FP-Rh probe fluorescence polarization; inhibition, % at 7.94 µM; 410 compounds, 36% hits; AID 1537;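 active = inhibition above the hit cutoff derived for the primary screen, cut at about 15% in these data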
Numbers stand for hits. An excerpt weighted towards active compounds, which were near 2% of everything screened.

Results for Cc1nn(-c2ccccc2)c2c1C(c1ccccc1)C(C#N)=C(N)O2 (stereo unspecified) ?
RBBP9 inhibitor: 16; M18AAP inhibitor: inactive; Hep lipid drop: inactive; zVAD death inh: inactive; TNF death inh: inactive; Tb hexokinase: inactive; RBBP9 confirm: inactive

How did CC[C@H](C)[C@H](NC(N)=O)C(=O)Nc1ccc(NC(C)=O)cc1 do in these assays?
RBBP9 inhibitor: inactive; M18AAP inhibitor: inactive; Hep lipid drop: inactive; zVAD death inh: inactive; TNF death inh: inactive; Tb hexokinase: inactive

How did CSc1sc(C(=O)OC(C)C)c2c1C(=O)CC(C)(C)C2 do in these assays?
RBBP9 inhibitor: inactive; M18AAP inhibitor: inactive; Hep lipid drop: inconclusive; zVAD death inh: inactive; TNF death inh: inactive; Tb hexokinase: inactive

How did O=C(CN1CCN(C(c2ccccc2)c2ccccc2)CC1)NCc1ccccc1 do in these assays?
RBBP9 inhibitor: 14; M18AAP inhibitor: inactive; Hep lipid drop: inactive; zVAD death inh: inactive; TNF death inh: inactive; Tb hexokinase: inactive; RBBP9 confirm: inactive

Results for Cc1ccsc1C(=O)NCc1ccc(F)cc1 ?
M18AAP inhibitor: inactive; Hep lipid drop: inactive

What do the screens show for `COc1ccc(/C=C/C(=O)Nc2ccccc2)cc1S(=O)(=O)N1CCOCC1`?
RBBP9 inhibitor: 37; M18AAP inhibitor: inactive; Hep lipid drop: inactive; zVAD death inh: inactive; TNF death inh: inactive; Tb hexokinase: inactive; RBBP9 confirm: inactive

How did CCOC(=O)c1nc2sc3c(c2c(=O)[nH]1)CCC(C)C3 (stereo unspecified) do in these assays?
RBBP9 inhibitor: 16; M18AAP inhibitor: inactive; Hep lipid drop: inactive; zVAD death inh: inactive; TNF death inh: inactive; Tb hexokinase: inactive; RBBP9 confirm: inactive

How did CC(=O)c1c(C)n(CCc2ccc(Cl)cc2)c2ccc(O)cc12 do in these assays?
M18AAP inhibitor: inactive; Hep lipid drop: inactive

How did Cc1cccc(C)c1NC(=O)CS(=O)CC(=O)NCC1OCCc2ccccc21 (stereo unspecified) do in these assays?
RBBP9 inhibitor: inactive; M18AAP inhibitor: inactive; Hep lipid drop: inactive; zVAD death inh: inactive; TNF death inh: inactive; Tb hexokinase: inactive

What do the screens show for `COc1ccc(NC(=S)NCc2ccco2)c(OC)c1`?
RBBP9 inhibitor: 17; M18AAP inhibitor: inactive; Hep lipid drop: inactive; zVAD death inh: inactive; TNF death inh: inactive; Tb hexokinase: inactive; RBBP9 confirm: inactive

How did COc1ccc(/C=N/N=C/c2ccc(OC)c(OC)c2)cc1OC do in these assays?
RBBP9 inhibitor: inactive; M18AAP inhibitor: inactive; Hep lipid drop: inactive; zVAD death inh: inactive; TNF death inh: inactive; Tb hexokinase: inactive

How did CCCCN(C(=O)c1cc2ccccc2o1)c1c(N)n(CC(C)C)c(=O)[nH]c1=O do in these assays?
RBBP9 inhibitor: 20; M18AAP inhibitor: inactive; Hep lipid drop: inactive; TNF death inh: inactive; Tb hexokinase: inactive; RBBP9 confirm: inactive

What do the screens show for `C=CCc1c(C)nc(-c2ccccc2)nc1N/N=C/c1ccccc1`?
RBBP9 inhibitor: inactive; M18AAP inhibitor: inactive; Hep lipid drop: inactive; zVAD death inh: inactive; TNF death inh: inactive; Tb hexokinase: inactive

How did COc1ccc(C(=O)Oc2ccc[nH]c2=O)cc1 do in these assays?
RBBP9 inhibitor: inactive; M18AAP inhibitor: inactive; Hep lipid drop: inactive; zVAD death inh: inactive; TNF death inh: inactive; Tb hexokinase: inactive

What do the screens show for `COc1cc(OC)c(C(=O)N(CCc2ccccc2)Cc2ccccc2)cc1OC`?
M18AAP inhibitor: inactive; Hep lipid drop: inactive

What do the screens show for `Cc1cc2ccccc2nc1SCC(=O)N1c2ccccc2CC1C` (stereo unspecified)?
RBBP9 inhibitor: 14; M18AAP inhibitor: inactive; Hep lipid drop: inactive; zVAD death inh: inactive; TNF death inh: inactive; Tb hexokinase: inactive; RBBP9 confirm: inactive

Results for CCOC(=O)CSc1nc2c(sc(=S)n2-c2ccccc2OC)c(=O)n1-c1ccccc1OC ?
M18AAP inhibitor: inactive; Hep lipid drop: inactive

What do the screens show for `CC(=O)Nc1cccc(-c2csc(NCc3ccccc3)n2)c1`?
RBBP9 inhibitor: 15; M18AAP inhibitor: inactive; Hep lipid drop: inactive; zVAD death inh: inactive; TNF death inh: inactive; Tb hexokinase: inactive; RBBP9 confirm: inactive

How did Cc1ccc(C)n1-c1ccc(N2CCOCC2)c([N+](=O)[O-])c1 do in these assays?
RBBP9 inhibitor: 16; M18AAP inhibitor: inactive; Hep lipid drop: inactive; zVAD death inh: inactive; TNF death inh: inactive; Tb hexokinase: inactive; RBBP9 confirm: inactive

How did COc1ccc(-n2nnc3c(=O)n(C/C=C/c4ccccc4)cnc32)cc1 do in these assays?
RBBP9 inhibitor: 15; M18AAP inhibitor: inactive; Hep lipid drop: inactive; zVAD death inh: inactive; TNF death inh: inactive; Tb hexokinase: inactive; RBBP9 confirm: inactive

Results for CC(=O)Nc1cccc(C(=O)N/N=C/c2c[nH]c3ccccc23)c1 ?
M18AAP inhibitor: inactive; Hep lipid drop: inactive

What do the screens show for `COc1cccc(CNC(=O)CN(C)S(=O)(=O)c2cccc3cccnc23)c1`?
RBBP9 inhibitor: 21; M18AAP inhibitor: inactive; Hep lipid drop: inactive; zVAD death inh: inactive; TNF death inh: inactive; Tb hexokinase: inactive; RBBP9 confirm: inactive

Results for O=C1/C(=C/c2ccc(Cl)cc2)NC(=S)N1Cc1cccnc1 ?
RBBP9 inhibitor: inactive; M18AAP inhibitor: inactive; Hep lipid drop: inactive; zVAD death inh: inactive; TNF death inh: inactive; Tb hexokinase: inactive

What do the screens show for `COC(=O)c1ccc(C(c2c(C)[nH][nH]c2=O)c2c(C)[nH][nH]c2=O)cc1`?
M18AAP inhibitor: inactive; Hep lipid drop: inactive

What do the screens show for `COc1ccc(C2C(C#N)=C(N)Oc3c2c(C)nn3-c2ccccc2)cc1Cn1nc(C)c([N+](=O)[O-])c1C` (stereo unspecified)?
RBBP9 inhibitor: 18; M18AAP inhibitor: inactive; zVAD death inh: inactive; TNF death inh: inactive; Tb hexokinase: inactive; RBBP9 confirm: inactive

Results for COc1ccc2[nH]c3c(NCCC4=CCCCC4)ncnc3c2c1 ?
RBBP9 inhibitor: 15; M18AAP inhibitor: inactive; Hep lipid drop: inactive; zVAD death inh: inactive; TNF death inh: inactive; Tb hexokinase: inactive; RBBP9 confirm: 30

Results for CC(NC(=O)CSc1ncn[nH]1)c1ccc(Cl)cc1Cl (stereo unspecified) ?
M18AAP inhibitor: inactive; Hep lipid drop: inactive

How did O=C(O)Cc1coc2ccc3ccccc3c12 do in these assays?
RBBP9 inhibitor: inactive; M18AAP inhibitor: inactive; Hep lipid drop: inactive; zVAD death inh: inactive; TNF death inh: inactive; Tb hexokinase: inactive
